Sampled rows, rich in hits. Any-hit rate of the full collection: about 3.1%.
PP1 inh – blocks human PP1-alpha phosphatase, a PP5 counter-screen; P62136; purified PP1alpha, OMFP fluorescence; inhibition, % at 6.7 µM; 320,000 tested, 0.9% active; AID 2235;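 active means inhibition above the mean inhibition of all tested compounds plus 3 SD, computed separately for each screening campaign, cut at about 15% in these data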
HCV core dimer – blocks dimerization of HCV core protein; TR-FRET GST/Flag-core106 dimerization, 1536-well; inhibition, % at 5 µM; 300,000 tested, 0.33% active; AID 1899;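 active means inhibition above the mean of all tested compounds plus 3 SD, set per screening campaign, cut at about 45% in these data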
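Test system: GST/Flag-tagged HCV core106 proteins; Medium: KF-containing HEPES buffer, pH 7.45, DTT, CHAPS, BSA; Times: compound-protein-antibody incubation 4 h at 22.5 °C; Detection: TR-FRET 671 and 617 nm emission; Benchmarks: wells lacking GST-core106 and wells with excess unlabelled core106.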
Myeloid diff 2 – compounds promoting myeloid differentiation; 360,000 tested, 1% active; ER-HoxA9 myeloid progenitors, lysozyme-GFP differentiation, flow cytometry; calls only at 10 µM; AID 624256;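 active means normalized GFP-positive differentiation at or above the plate's own cutoff, the solvent-only control mean plus 3 SD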;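 further: cells exposed to compound for four days before flow analysis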
PP5 inh – PP5 (human) phosphatase inhibition. purified PP5c, OMFP substrate fluorescence. 320,000 tested, 0.18% active. inhibition, % at 6.7 µM. P53041. AID 1987;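 active means inhibition above the campaign's mean inhibition across all tested compounds plus 3 SD, cut at about 9.5% in these data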;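 further: 0% = DMSO only and 100% = 100 µM cantharidin control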
Target sequence (P53041 whole entry, looked up): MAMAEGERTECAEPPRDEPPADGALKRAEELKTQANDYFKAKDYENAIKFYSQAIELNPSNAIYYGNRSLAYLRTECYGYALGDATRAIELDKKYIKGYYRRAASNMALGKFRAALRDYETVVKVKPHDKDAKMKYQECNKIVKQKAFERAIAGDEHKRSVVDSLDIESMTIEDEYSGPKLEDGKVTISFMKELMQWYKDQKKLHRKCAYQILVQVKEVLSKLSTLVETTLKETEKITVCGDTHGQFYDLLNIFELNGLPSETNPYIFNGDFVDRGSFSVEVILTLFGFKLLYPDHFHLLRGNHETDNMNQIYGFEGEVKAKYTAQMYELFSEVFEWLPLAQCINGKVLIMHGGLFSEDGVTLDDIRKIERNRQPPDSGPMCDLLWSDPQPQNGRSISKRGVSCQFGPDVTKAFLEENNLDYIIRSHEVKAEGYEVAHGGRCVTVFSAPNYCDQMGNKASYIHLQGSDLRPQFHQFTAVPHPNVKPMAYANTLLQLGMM
CTSL1 counter – cathepsin L1 inhibition, PFM18AAP counter-screen. recombinant F. hepatica cathepsin L1, Z-Leu-Arg-MCA fluorescence. inhibition, % at 5.96 µM. 300,000 tested, 0.49% active;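 active means inhibition above the mean of all tested compounds plus 3 SD, set per screening campaign, cut at about 17% in these data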;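 further: 0% = plate median of test compound wells and 100% = 1 µM Z-Phe-Ala-diazomethylketone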
NadD block – NadD (S. aureus) enzyme inhibition; 360,000 tested, 0.78% active; inhibition, % at 20 µM; AID 602399; purified NadD enzyme, colorimetric absorbance read-out; in the data active means inhibition above about 26%
An asterisk follows results filed as active.

Results for O=C(O)CCN1C(=O)/C(=C\c2ccc(OCc3ccccc3)c(OCc3ccccc3)c2)SC1=S ?
PP1 inh: -1; HCV core dimer: 6; Myeloid diff 2: inactive; PP5 inh: 0; CTSL1 counter: 1; NadD block: 31*

Results for Cc1[nH]c2ccccc2c1/C=N/Nc1ccc([N+](=O)[O-])cc1 ?
PP1 inh: 4; HCV core dimer: -23; Myeloid diff 2: active; PP5 inh: 3; CTSL1 counter: 1; NadD block: 5

Results for CCOc1ccc2noc3c2c1C(=O)c1ccccc1-3 ?
PP1 inh: -29; HCV core dimer: -15; Myeloid diff 2: inactive; PP5 inh: -24; CTSL1 counter: 2; NadD block: 1

How did CCCCCCCCCCCCN1[C@@H](CC(=O)O)c2cc(F)ccc2S1(=O)=O do in these assays?
PP1 inh: 16*; HCV core dimer: 11; Myeloid diff 2: inactive; PP5 inh: 3; CTSL1 counter: 2; NadD block: 17

What do the screens show for `CC(=O)Nc1ccccc1NS(=O)(=O)c1cccc([N+](=O)[O-])c1`?
PP1 inh: -7; HCV core dimer: -1; Myeloid diff 2: inactive; PP5 inh: 2; CTSL1 counter: 19*; NadD block: 6

Results for c1ccc(Nc2ccc3c4c(cccc24)CC3)cc1 ?
PP1 inh: 0; HCV core dimer: 0; Myeloid diff 2: active; PP5 inh: 3; CTSL1 counter: 6; NadD block: 7

Results for COc1cc([N+](=O)[O-])cc(/C=C2/SC(=S)N(Cc3ccccc3)C2=O)c1O ?
PP1 inh: 15*; HCV core dimer: -5; PP5 inh: 5; CTSL1 counter: 0; NadD block: 8

What do the screens show for `CN(C)c1ccc(/C=N/NC(=O)c2ccc3nc[nH]c3c2)cc1`?
PP1 inh: 3; HCV core dimer: -14; Myeloid diff 2: inactive; PP5 inh: 1; CTSL1 counter: 21*; NadD block: -2

How did CSCCC(NC(=O)c1ccccc1Cl)C(=O)NC1CCN(Cc2ccccc2)CC1 (centres undefined) do in these assays?
PP1 inh: -1; HCV core dimer: -6; Myeloid diff 2: inactive; PP5 inh: -1; CTSL1 counter: -4; NadD block: -3

How did Cc1ccc(OCC(=O)NCCNC(=O)c2ccc(C)nc2)cc1 do in these assays?
PP1 inh: 3; HCV core dimer: -4; Myeloid diff 2: inactive; PP5 inh: 2; CTSL1 counter: 4; NadD block: 2

Results for Oc1cccc(/C=C/c2ccc3cccc(O)c3n2)c1 ?
PP1 inh: 14; HCV core dimer: 10; Myeloid diff 2: inactive; PP5 inh: 2; CTSL1 counter: 2; NadD block: 13

Results for COc1ccc([C@H]2CC(=O)C[C@@H](CCn3cc(-c4nccn4C)nn3)O2)cc1 ?
Myeloid diff 2: inactive; NadD block: -2

What do the screens show for `O=C(CN1C2CCCC1CC(NC(=O)C1CCCCC1)C2)Nc1ccccc1C(F)(F)F` (centres undefined)?
PP1 inh: -1; HCV core dimer: 4; Myeloid diff 2: active; PP5 inh: 0; CTSL1 counter: 1; NadD block: -6

Results for COc1cc(/C=C/C(=O)O)cc(S(=O)(=O)Nc2ccc3[nH]c(=O)[nH]c3c2)c1OC ?
PP1 inh: -1; HCV core dimer: 3; Myeloid diff 2: inactive; PP5 inh: 4; CTSL1 counter: -1; NadD block: 6

How did CCN(C[C@H]1N[C@@](C)(C(=O)OC)[C@H]2C(=O)N(Cc3ccccc3)C(=O)[C@@H]12)S(=O)(=O)c1ccccc1 do in these assays?
Myeloid diff 2: inactive; NadD block: 1

How did O=C(c1cccc(S(=O)(=O)NCc2ccccc2)c1)N1CCN(c2ccccc2)CC1 do in these assays?
Myeloid diff 2: active; NadD block: 2

How did CCOC(=O)N1CCN(C2=C(NS(=O)(=O)c3ccc(C)cc3)C(=O)c3ccccc3C2=O)CC1 do in these assays?
PP1 inh: 4; HCV core dimer: -4; Myeloid diff 2: inactive; PP5 inh: 5; CTSL1 counter: 6; NadD block: 0

From PubChem BioAssay
